What was measured:
[1] = target: Cytochrome P450 3A4 (Homo sapiens, UniProt P08684); experiment: Inhibition of CYP3A4 in human liver microsomes assessed as midazolam 1'-hydroxylation after 3 mins by LC-MS/MS analysis; assay type: ADME
[2] = tested on: Hepatocyte; experiment: Induction of CYP1A2 mRNA expression in human hepatocytes assessed as phenacetin O-deethylation up to 100 uM by LC-MS/MS analysis; assay type: ADME, cell-based
In short: (§1)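 Primary hepatocytes from three donors treated once daily for 3 days: saxagliptin 0.2–25 µM, M2 0.2–100 µM, 0.1% DMSO as vehicle. Microsomal activity assayed by LC-MS/MS: phenacetin 100 µM with 0.02 mg/ml protein (CYP1A2), bupropion 250 µM with 0.02 mg/ml (CYP2B6), testosterone 200 µM with 0.01 mg/ml (CYP3A4). mRNA measured by TaqMan qPCR as 2^ΔCT relative to endogenous control and DMSO.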

[3] = tested on: Hepatocyte; experiment: Cytotoxicity against human hepatocytes assessed as change in morphological integrity up to 25 uM; assay type: cell-based
[4] = tested on: Hepatocyte; experiment: Induction of CYP1A2 mRNA expression in human hepatocytes assessed as phenacetin O-deethylation up to 25 uM by LC-MS/MS analysis; assay type: ADME, cell-based; in short: as §1
[5] = Oral bioavailability in dog; assay type: ADME, organism-based, Canis lupus familiaris; conditions: in vivo
[6] = Drug metabolism in human assessed as parent compound level in urine at 50 mg, po after up to 168 hrs by LC-MS/MS analysis; assay type: ADME, organism-based; conditions: in vivo
In short: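 Single 50-mg oral solution dose of [14C]saxagliptin (91.5 µCi) given to healthy male subjects after a 10-h fast. Urine collected as 0–12 h and 12–24 h pools, then in 24-h intervals to 168 h. Saxagliptin and M2 measured by validated positive-ESI LC-MS/MS with MRM; urine standard curves 25–5000 ng/ml for saxagliptin and 50–10,000 ng/ml for M2.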

[7] = tested on: Hepatocyte; experiment: Induction of CYP3A4 mRNA expression in human hepatocytes assessed as testosterone 6beta-hydroxylation up to 25 uM by LC-MS/MS analysis; assay type: ADME, cell-based; in short: as §1
[8] = target: Cytochrome P450 3A5 (Homo sapiens, UniProt P20815); experiment: Drug metabolism assessed as human CYP3A5-mediated 5-hydroxy saxagliptin formation at 10 uM after 30 mins by LC-MS/MS analysis; assay type: ADME; conditions: recombinant enzyme, 0.5 h
Cytochrome P450 3A5, sequence (P20815 whole entry): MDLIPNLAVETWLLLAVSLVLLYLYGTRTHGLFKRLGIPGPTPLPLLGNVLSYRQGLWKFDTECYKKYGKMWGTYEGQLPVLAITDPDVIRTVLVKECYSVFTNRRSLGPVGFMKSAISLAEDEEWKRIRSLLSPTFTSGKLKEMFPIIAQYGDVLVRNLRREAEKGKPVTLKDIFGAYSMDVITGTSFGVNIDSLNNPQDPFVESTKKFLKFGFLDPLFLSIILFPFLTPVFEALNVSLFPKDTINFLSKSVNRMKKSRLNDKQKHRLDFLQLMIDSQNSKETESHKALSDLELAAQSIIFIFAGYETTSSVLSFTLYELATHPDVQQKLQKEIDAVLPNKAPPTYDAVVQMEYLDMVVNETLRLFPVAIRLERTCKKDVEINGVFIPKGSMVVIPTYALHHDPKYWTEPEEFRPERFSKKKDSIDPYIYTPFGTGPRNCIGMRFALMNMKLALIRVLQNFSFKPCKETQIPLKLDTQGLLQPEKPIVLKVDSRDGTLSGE

Cytochrome P450 3A4, sequence (P08684 whole entry): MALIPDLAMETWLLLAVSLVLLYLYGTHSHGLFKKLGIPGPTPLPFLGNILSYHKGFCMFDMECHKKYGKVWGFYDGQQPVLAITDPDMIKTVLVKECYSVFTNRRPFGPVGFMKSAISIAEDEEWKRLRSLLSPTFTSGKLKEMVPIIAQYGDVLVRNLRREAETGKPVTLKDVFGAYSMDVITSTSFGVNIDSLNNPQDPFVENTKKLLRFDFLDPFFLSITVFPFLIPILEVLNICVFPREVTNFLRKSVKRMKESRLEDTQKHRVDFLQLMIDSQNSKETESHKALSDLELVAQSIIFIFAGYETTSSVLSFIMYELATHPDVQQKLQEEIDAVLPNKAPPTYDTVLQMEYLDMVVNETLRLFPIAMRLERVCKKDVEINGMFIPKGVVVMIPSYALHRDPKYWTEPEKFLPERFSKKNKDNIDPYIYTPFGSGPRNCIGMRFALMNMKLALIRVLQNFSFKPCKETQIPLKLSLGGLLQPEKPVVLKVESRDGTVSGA

Row | IC50 [1] | Activity [2] | Activity [4] | bioavailability [5] | Drug metabolism [6] | Activity [7] | Drug metabolism [8] | SMILES | Activity [3]
1 | > 200 µM | Not Active | – | – | – | – | – | N#C[C@@H]1C[C@@H]2C[C@@H]2N1C(=O)[C@@H](N)C12CC3CC(O)(CC(O)(C3)C1)C2 | –
2 | – | – | Not Active | 76% | metabolite_detected | Not Active | metabolite_detected | N#C[C@@H]1C[C@@H]2C[C@@H]2N1C(=O)[C@@H](N)C12CC3CC(CC(O)(C3)C1)C2 [SAXAGLIPTIN ANHYDROUS] | Non-toxic
